Measured values: ChEMBL document CHEMBL5150048, “Synthesis and Evaluation of Polymyxins Bearing Reductively Labile Disulfide-Linked Lipids” (J Med Chem, 2022)
Starred links: 1 amine or outer side, 2 acyl side, 3 side chain; linkers in the order of their positions; H or OH if unused. Positions of bridges follow the written chain, without caps; N, C: chain ends. Non-standard residues stand in square brackets, D forms with d. Residues, ends and D or L forms follow the SMILES beside them. *: point of attachment. X2 = CC(C)CCCCC[C@@H](N[*:1])C(=O)[*:2]; S(2-cyclohexylethyl) = C1CCC(CCS*)CC1; S(3-Cl-benzyl) = Clc1cccc(CS*)c1; X3 = c1ccc(Oc2ccc(CS*)cc2)cc1; X5 = c1ccc(-c2ccc(CS*)cc2)cc1; S(3-Methylbutyl) = CC(C)CCS*; X6 = c1ccc(-c2ccc(S*)cc2)cc1; Dab = NCC[C@H](N)C(=O)O; X1 = CC(C)CCCCS*; X4 = CCCCCCS*

Legend:
Acinetobacter baumannii = assay: Antibacterial activity against Acinetobacter baumannii ATCC 19606 assessed as inhibition of bacterial growth by CLSI based broth microdilution method; format: functional
Procedure, shortened: (§1)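 Broth microdilution per CLSI. Colonies from overnight blood agar at 37 °C were grown in TSB to OD600 0.5. Compounds (6.4 mg/mL DMSO stock) were diluted serially in CAMHB (12.5 μg/mL Mg2+, 20 μg/mL Ca2+) in polypropylene plates and inoculated to a final 10^6 CFU/mL, then incubated at 37 °C under gas-permeable membrane. MIC is the lowest concentration without visible growth, from at least duplicate experiments.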

Erythrocyte = assay: Hemolytic activity in sheep erythrocytes at 128 ug/ml incubated for 1 hr by absorbance based analysis; format: toxicity, cell-based, Ovis aries; conditions: dose 128 µg/ml
Procedure, shortened: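 Defibrinated sheep red cells were washed four times in PBS with 0.002% Tween20 and adjusted to A415 2.5–3.0. They were mixed 1:1 by volume with compound serial dilutions (128–4 μg/mL, before mixing) and shaken 1 h at 37 °C. After centrifugation, supernatant was diluted in PBS and read at 415 nm. Values were background-corrected and given as % of 0.1% Triton X-100 lysis, from triplicates.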

[1] = Stability of the compound in PBS assessed as drug degradation at 1 mg/ml incubated for 24 hrs in presence of 5 mM glutathione by RP-HPLC analysis; format: physicochemical; conditions: buffer
Procedure, shortened: (§2)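 Compound (1 mg/mL stock) was mixed 1:9 by volume with PBS glutathione stock: 5.5 μM for the low-glutathione line (7), 5.5 mM for the high-glutathione line (8). Vials were N2-flushed and held in the HPLC autosampler at RT. Samples at 0, 1, 2, 3, 4, 8, 10 and 24 h were analysed by RP-HPLC, UV 214 nm, and quantified against an external calibration curve in PBS run in duplicate.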

[2] = Stability of the compound in PBS assessed as compound remaining at 1 mg/ml incubated for 24 hrs in presence of 5 uM glutathione by RP-HPLC analysis; format: physicochemical; conditions: PBS with 5 uM glutathione, read-out: Stability; procedure, shortened: as §2
[3] = Cytotoxicity against human differentiated conditionally immortalized RPTEC cells assessed as reduction in cell viability incubated for 24 hrs by PrestoBlue reagent based assay; format: toxicity; conditions: read-out: TC50
Procedure, shortened: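 ciPTEC (OAT-1) cells were seeded at 2.0 × 10^5 cells/mL in DMEM/F-12 with 10% FCS, insulin, transferrin, selenium, hydrocortisone, EGF and tri-iodothyronine. They were differentiated 24 h at 33 °C then 6 days at 37 °C, 5% CO2. Compounds serially diluted in serum-free medium were applied for 24 h at 37 °C, then 10% PrestoBlue in HBSS was added. Fluorescence (ex 530/em 590 nm) was background-corrected and normalized to untreated cells. TC50 came from nonlinear regression with bottom fixed at 0.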

Pseudomonas aeruginosa = assay: Antibacterial activity against Pseudomonas aeruginosa ATCC 27853 assessed as inhibition of bacterial growth by CLSI based broth microdilution method; format: functional; procedure, shortened: as §1
Escherichia coli = assay: Antibacterial activity against Escherichia coli ATCC 25922 assessed as inhibition of bacterial growth by CLSI based broth microdilution method; format: functional; procedure, shortened: as §1
[4] = Toxicity index, ratio of test compound TC50 to polymyxin B TC50 for cytotoxicity against human differentiated conditionally immortalized RPTEC cells incubated for 24 hrs by PrestoBlue reagent based assay; format: cell-based
Klebsiella pneumoniae = assay: Antibacterial activity against Klebsiella pneumoniae ATCC 13883 assessed as inhibition of bacterial growth by CLSI based broth microdilution method; format: functional; procedure, shortened: as §1

CC(C)CCSSC[C@H](N)C(=O)N[C@H](C(=O)N[C@@H](CCN)C(=O)N[C@H]1CCNC(=O)[C@H]([C@@H](C)O)NC(=O)[C@H](CCN)NC(=O)[C@H](CCN)NC(=O)[C@H](CC(C)C)NC(=O)[C@@H](Cc2ccccc2)NC(=O)[C@H](CCN)NC1=O)[C@@H](C)O (H-C(S(3-Methylbutyl))T[Dab][Dab][Dab][dF]L[Dab][Dab]T; lactam 4-C)
MIC (Acinetobacter baumannii): > 32 µg/mL

CCCCCCSSC[C@H](N)C(=O)N[C@H](C(=O)N[C@@H](CCN)C(=O)N[C@H]1CCNC(=O)[C@H]([C@@H](C)O)NC(=O)[C@H](CCN)NC(=O)[C@H](CCN)NC(=O)[C@H](CC(C)C)NC(=O)[C@@H](Cc2ccccc2)NC(=O)[C@H](CCN)NC1=O)[C@@H](C)O (H-C(X4)T[Dab][Dab][Dab][dF]L[Dab][Dab]T; lactam 4-C)
MIC (Acinetobacter baumannii): > 32 µg/mL

CC(C)C[C@@H]1NC(=O)[C@@H](Cc2ccccc2)NC(=O)[C@H](CCN)NC(=O)[C@@H](NC(=O)[C@H](CCN)NC(=O)[C@@H](NC(=O)[C@H](CSSCCC2CCCCC2)NC(=O)CN)[C@@H](C)O)CCNC(=O)[C@H]([C@@H](C)O)NC(=O)[C@H](CCN)NC(=O)[C@H](CCN)NC1=O (H-GC(S(2-cyclohexylethyl))T[Dab][Dab][Dab][dF]L[Dab][Dab]T; lactam 5-C)
Activity (Erythrocyte): Non-Toxic | Stability [1]: Unstable | remaining at 24 h, 1 mg/ml [2]: 70%

CC(C)C[C@@H]1NC(=O)[C@@H](Cc2ccccc2)NC(=O)[C@H](CCN)NC(=O)[C@@H](NC(=O)[C@H](CCN)NC(=O)[C@@H](NC(=O)[C@H](CSSc2ccc(-c3ccccc3)cc2)NC(=O)CN)[C@@H](C)O)CCNC(=O)[C@H]([C@@H](C)O)NC(=O)[C@H](CCN)NC(=O)[C@H](CCN)NC1=O (H-GC(X6)T[Dab][Dab][Dab][dF]L[Dab][Dab]T; lactam 5-C)
Activity (Erythrocyte): Non-Toxic

CC(C)C[C@@H]1NC(=O)[C@@H](Cc2ccccc2)NC(=O)[C@H](CCN)NC(=O)[C@@H](NC(=O)[C@H](CCN)NC(=O)[C@@H](NC(=O)[C@@H](CSSCCC2CCCCC2)NC(=O)CN)[C@@H](C)O)CCNC(=O)[C@H]([C@@H](C)O)NC(=O)[C@H](CCN)NC(=O)[C@H](CCN)NC1=O (H-G[dC](S(2-cyclohexylethyl))T[Dab][Dab][Dab][dF]L[Dab][Dab]T; lactam 5-C)
Activity (Erythrocyte): Non-Toxic

CC(C)CCCCC[C@@H](N)C(=O)N[C@H](C(=O)N[C@@H](CCN)C(=O)N[C@H]1CCNC(=O)[C@H]([C@@H](C)O)NC(=O)[C@H](CCN)NC(=O)[C@H](CCN)NC(=O)[C@H](CC(C)C)NC(=O)[C@@H](Cc2ccccc2)NC(=O)[C@H](CCN)NC1=O)[C@@H](C)O (H-[X2]T[Dab][Dab][Dab][dF]L[Dab][Dab]T; lactam 4-C)
Activity (Erythrocyte): Non-Toxic | CC50 at 24 h [3]: 82 µM

CC(C)C[C@@H]1NC(=O)[C@@H](Cc2ccccc2)NC(=O)[C@H](CCN)NC(=O)[C@@H](NC(=O)[C@H](CCN)NC(=O)[C@@H](NC(=O)[C@H](N)CSSCCC2CCCCC2)[C@@H](C)O)CCNC(=O)[C@H]([C@@H](C)O)NC(=O)[C@H](CCN)NC(=O)[C@H](CCN)NC1=O (H-[dC](S(2-cyclohexylethyl))T[Dab][Dab][Dab][dF]L[Dab][Dab]T; lactam 4-C)
Activity (Erythrocyte): Non-Toxic

CC(C)C[C@@H]1NC(=O)[C@@H](Cc2ccccc2)NC(=O)[C@H](CCN)NC(=O)[C@@H](NC(=O)[C@H](CCN)NC(=O)[C@@H](NC(=O)[C@H](N)CSSCc2cccc(Cl)c2)[C@@H](C)O)CCNC(=O)[C@H]([C@@H](C)O)NC(=O)[C@H](CCN)NC(=O)[C@H](CCN)NC1=O (H-[dC](S(3-Cl-benzyl))T[Dab][Dab][Dab][dF]L[Dab][Dab]T; lactam 4-C)
Activity (Erythrocyte): Non-Toxic

CC(C)CCSSC[C@@H](N)C(=O)N[C@H](C(=O)N[C@@H](CCN)C(=O)N[C@H]1CCNC(=O)[C@H]([C@@H](C)O)NC(=O)[C@H](CCN)NC(=O)[C@H](CCN)NC(=O)[C@H](CC(C)C)NC(=O)[C@@H](Cc2ccccc2)NC(=O)[C@H](CCN)NC1=O)[C@@H](C)O (H-[dC](S(3-Methylbutyl))T[Dab][Dab][Dab][dF]L[Dab][Dab]T; lactam 4-C)
Activity (Erythrocyte): Non-Toxic | CC50 at 24 h [3]: 192 µM | Stability [1]: Unstable | remaining at 24 h, 1 mg/ml [2]: 70%

CC(C)CCCCSSC[C@@H](N)C(=O)N[C@H](C(=O)N[C@@H](CCN)C(=O)N[C@H]1CCNC(=O)[C@H]([C@@H](C)O)NC(=O)[C@H](CCN)NC(=O)[C@H](CCN)NC(=O)[C@H](CC(C)C)NC(=O)[C@@H](Cc2ccccc2)NC(=O)[C@H](CCN)NC1=O)[C@@H](C)O (H-[dC](X1)T[Dab][Dab][Dab][dF]L[Dab][Dab]T; lactam 4-C)
Activity (Erythrocyte): Non-Toxic

CC(C)C[C@@H]1NC(=O)[C@@H](Cc2ccccc2)NC(=O)[C@H](CCN)NC(=O)[C@@H](NC(=O)[C@H](CCN)NC(=O)[C@@H](NC(=O)[C@H](N)CSSCc2ccc(Oc3ccccc3)cc2)[C@@H](C)O)CCNC(=O)[C@H]([C@@H](C)O)NC(=O)[C@H](CCN)NC(=O)[C@H](CCN)NC1=O (H-[dC](X3)T[Dab][Dab][Dab][dF]L[Dab][Dab]T; lactam 4-C)
Activity (Erythrocyte): Non-Toxic

CCCCCCSSC[C@@H](N)C(=O)N[C@H](C(=O)N[C@@H](CCN)C(=O)N[C@H]1CCNC(=O)[C@H]([C@@H](C)O)NC(=O)[C@H](CCN)NC(=O)[C@H](CCN)NC(=O)[C@H](CC(C)C)NC(=O)[C@@H](Cc2ccccc2)NC(=O)[C@H](CCN)NC1=O)[C@@H](C)O (H-[dC](X4)T[Dab][Dab][Dab][dF]L[Dab][Dab]T; lactam 4-C)
Activity (Erythrocyte): Non-Toxic

CC(C)C[C@@H]1NC(=O)[C@@H](Cc2ccccc2)NC(=O)[C@H](CCN)NC(=O)[C@@H](NC(=O)[C@H](CCN)NC(=O)[C@@H](NC(=O)[C@H](N)CSSCc2ccc(-c3ccccc3)cc2)[C@@H](C)O)CCNC(=O)[C@H]([C@@H](C)O)NC(=O)[C@H](CCN)NC(=O)[C@H](CCN)NC1=O (H-[dC](X5)T[Dab][Dab][Dab][dF]L[Dab][Dab]T; lactam 4-C)
Activity (Erythrocyte): Non-Toxic

CC(C)C[C@@H]1NC(=O)[C@@H](Cc2ccccc2)NC(=O)[C@H](CCN)NC(=O)[C@@H](NC(=O)[C@H](CCN)NC(=O)[C@@H](N)[C@@H](C)O)CCNC(=O)[C@H]([C@@H](C)O)NC(=O)[C@H](CCN)NC(=O)[C@H](CCN)NC1=O [POLYMYXIN B NONAPEPTIDE] (H-T[Dab][Dab][Dab][dF]L[Dab][Dab]T; lactam 3-C)
MIC (Pseudomonas aeruginosa): > 32 µg/mL | MIC (Escherichia coli): > 32 µg/mL | selectivity ratio at 24 h [4]: > 10 | MIC (Klebsiella pneumoniae): > 32 µg/mL | MIC (Acinetobacter baumannii): > 32 µg/mL

POLYMYXIN B [listing 1 of 2 here]
Activity (Erythrocyte): Non-Toxic

POLYMYXIN B [listing 2 of 2 here]
MIC (Pseudomonas aeruginosa): 1 µg/mL | MIC (Escherichia coli): 1 µg/mL | MIC (Klebsiella pneumoniae): 0.25 µg/mL | MIC (Acinetobacter baumannii): 0.25 µg/mL
